Screening data deposited in PubChem by several laboratories.
Compounds with a hit are over-represented: about 9.4% of the library has one in this group of screens.
L major viab = reduces viability of Leishmania major promastigotes. resazurin fluorescence viability. AID 1063. 9% of 200,000 active. inhibition, % at 10 µM; in the data active = inhibition above about 50%;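 also: promastigotes grown with compound for 44 hours at 28 °C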
CSC inhib = cancer stem cell inhibition; cancer stem cell-like cells viability, luminescence; inhibition, % at 7.5 µM; 1.1% of 300,000 active; in the data active = inhibition above about 75%; tested in HMLE shEcad cells
Beta cell apopt = beta cell apoptosis inhibition; INS-1E cytokine-induced death, ATP luminescence, 48 h; percent of positive-control rescue, neutral wells zero; protection from apoptosis, % (concentration not given with the values); 0.8% of 300,000 active; AID 435005;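 active = Every replicate reaches about 75%, or at least half do and their mean reaches it too, limit read from the data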;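 also: 0% = cytokine-treated negative control wells and 100% = positive control rescue; higher means more ATP so stronger rescue from cytokine killing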
T cruzi repl = T. cruzi replication inhibition; T. cruzi beta-gal in NIH3T3, luminescence, 90 h; inhibition, % (no concentration beside the values); 1.4% of 300,000 active; AID 1885;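 active = mean inhibition across valid replicates above about 55%, limit read from the data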;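 also: signal also drops with host cell toxicity which is not excluded here; 0% = plate median of DMSO wells and 100% = zero luminescence signal; higher percent means less beta-gal luminescence so fewer parasites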
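System: mouse NIH/3T3 fibroblasts infected with β-gal-expressing T. cruzi Tulahuen C4 / Input: NIH/3T3 cells, 5,000 per well / Buffer or medium: Low-serum DMEM with 2% FBS / Probe or stimulus: 5000 reporter trypomastigotes per well / Schedule: ≥90 h infection period, 3 h prior cell attachment / Measured by: GalScreen luminescence, 60 min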
SKKanGAS inh = blocks kanamycin growth of S. pyogenes SKKanGAS strain. inhibition, % at 7.5 µM. BacTiter-Glo, 6 h. AID 1662. 1.3% of 300,000 active;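 active = mean replicate score, as percent of positive control median, at least 50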;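 also: strain carries kanamycin resistance gene driven by streptokinase promoter and grows in 40 µg/ml kanamycin; loss of luminescence reflects streptokinase promoter inhibition or plain growth inhibition; 0% = median of DMSO wells and 100% = positive control at its reference dose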
Mdm2-MdmX inh = disrupts the human Mdm2-MdmX interaction. O15151+Q00987. SaOS-2 split-luciferase Mdm2/MdmX complementation, luminescence. inhibition, % at 8 µM. 3% of 330,000 active. AID 485346;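 active = inhibition of at least 50% at 8 µM in the primary screen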
Target sequence (O15151 whole entry, looked up): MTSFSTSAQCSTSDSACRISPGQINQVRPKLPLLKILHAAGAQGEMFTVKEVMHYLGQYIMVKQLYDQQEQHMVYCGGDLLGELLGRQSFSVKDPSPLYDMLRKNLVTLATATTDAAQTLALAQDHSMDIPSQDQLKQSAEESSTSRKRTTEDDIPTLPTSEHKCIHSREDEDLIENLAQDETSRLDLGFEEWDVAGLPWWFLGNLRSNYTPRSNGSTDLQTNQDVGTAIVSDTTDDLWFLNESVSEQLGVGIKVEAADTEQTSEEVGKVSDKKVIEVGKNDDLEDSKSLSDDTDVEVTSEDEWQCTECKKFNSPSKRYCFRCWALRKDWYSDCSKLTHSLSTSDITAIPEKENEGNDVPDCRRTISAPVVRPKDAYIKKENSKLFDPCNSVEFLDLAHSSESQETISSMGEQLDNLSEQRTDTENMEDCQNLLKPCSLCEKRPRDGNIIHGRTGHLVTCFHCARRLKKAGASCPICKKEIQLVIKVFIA
Target sequence (Q00987 whole entry, looked up): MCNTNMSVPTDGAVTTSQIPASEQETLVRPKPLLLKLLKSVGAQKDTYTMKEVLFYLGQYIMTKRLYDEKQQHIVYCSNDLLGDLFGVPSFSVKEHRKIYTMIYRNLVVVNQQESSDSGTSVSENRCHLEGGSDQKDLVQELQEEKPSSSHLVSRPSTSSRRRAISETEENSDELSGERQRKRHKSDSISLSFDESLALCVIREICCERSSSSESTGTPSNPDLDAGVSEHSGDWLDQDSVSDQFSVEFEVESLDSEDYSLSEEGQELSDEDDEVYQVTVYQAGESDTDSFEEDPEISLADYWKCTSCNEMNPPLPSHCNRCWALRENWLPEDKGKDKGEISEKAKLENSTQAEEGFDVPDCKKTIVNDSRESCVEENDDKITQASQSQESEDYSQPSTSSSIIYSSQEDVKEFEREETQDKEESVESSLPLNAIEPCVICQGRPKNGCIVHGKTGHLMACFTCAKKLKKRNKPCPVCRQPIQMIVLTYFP
Numbers without * were called inactive; . = not tested or not shown.

SMILES	L major viab	CSC inhib	Beta cell apopt	T cruzi repl	SKKanGAS inh	Mdm2-MdmX inh
COc1ccccc1-c1cnn2c(NCc3ccccc3)cc(C)nc12	.	-2	-4	17	8	-11
O=C(NC(=S)NCc1cccnc1)c1cccc2ccccc12	-4	-9	-2	63*	-17	10
CN1CCN(S(=O)(=O)c2ccc(N3CCN(c4ccc(O)cc4)CC3)c([N+](=O)[O-])c2)CC1	.	0	0	5	-3	11
Cc1cc2cc(CN(Cc3ccco3)C(=S)NCC3CCCO3)c(=O)[nH]c2cc1C (stereo unspecified)	-1	-6	-1	-22	4	5
COc1ccc(S(=O)(=O)NC(CC(=O)NCCc2ccc(OC)c(OC)c2)C(C)C)cc1 (stereo unspecified)	-9	-11	-4	18	-1	17
CCCCCCCC[n+]1cccc(C(=O)N(CC)CC)c1	61*	9	-8	-5	4	-12
COc1ccc(-c2noc(-c3ccccc3C(=O)Nc3cccnc3)n2)cc1OC	71*	-4	11	-5	-7	29
COc1cc(CNCCc2ccc(S(N)(=O)=O)cc2)ccc1OCC(=O)NC(C)(C)C	-3	-1	.	8	-21	20
COCCNC(=O)CCC1CCN(Cc2ccc(-c3ccccc3)cc2)CC1	.	-7	.	58*	1	-4
CCn1cc(C(=O)NCc2ccc3c(c2)OCO3)c(=O)c2cc(F)c(N3CCN(C)CC3)cc21	79*	17	4	60*	-3	33
CC(Oc1ccc(Cl)cc1Cl)C(=O)NC(=S)N1CCc2ccccc21 (stereo unspecified)	-3	53	0	-3	104*	19
COc1ccc(NC(=O)N(Cc2cc3ccc(OC)cc3[nH]c2=O)CC2CCCO2)cc1 (stereo unspecified)	4	-1	3	-8	-11	32
CCOc1ccc(S(=O)(=O)NCc2ccc(C)cc2)c2cccnc12	98*	-15	-2	-19	2	-2
CC1=CC2=NC(=O)/C(=C\c3cccn3CCOc3cc(C)ccc3C)C(=N)N2O1	53*	-9	8	19	11	11
CN(C)CC(C)(C)CNC(=S)NCc1ccc2c(c1)OCO2	-2	-11	.	-7	0	-17
CCOC(=O)c1cnc(SC)nc1Sc1ccccc1Cl	-4	-6	.	.	-16	11
CC(=O)c1ccc(N2CCN(C(=O)C3CCCN(S(=O)(=O)c4c(C)[nH]c(=O)[nH]c4=O)C3)CC2)cc1 (stereo unspecified)	-2	-7	0	24	-7	-5
COc1ccccc1/C=N/NC(=O)CSc1ccc2ccccc2n1	.	31	2	-8	1	12
O=C(Nc1nnc(-c2ccc(F)cc2)s1)Nc1ccccc1F	.	-14	-4	3	-1	2
CC(=O)Oc1c(Cl)cc(Cl)cc1/C=C/c1ccc2ccccc2n1	8	109*	13	-11	-14	9
N#CCCN1CCCc2cc(N=Nc3ccc(C(F)(F)F)cc3)ccc21	.	68	1	41	20	3
CC(=O)N1CCc2cc(S(=O)(=O)Nc3ccc(C)cc3C)ccc21	.	-3	4	4	-3	26
CC1CCCCC1NC(=O)C(Cc1ccccc1)NS(=O)(=O)c1cccs1 (stereo unspecified)	58*	2	-1	3	-7	10
CCCNC(=O)c1cccc(Cn2nc(C)c(Br)c2C)c1	6	4	4	8	8	7
COc1cc(CN2CCN(Cc3ccc([N+](=O)[O-])cc3)CC2)c([N+](=O)[O-])cc1OC	68*	3	16	22	-5	7
SMILES	L major viab	CSC inhib	Beta cell apopt	T cruzi repl	SKKanGAS inh	Mdm2-MdmX inh
Cc1c(Cl)cccc1NC(=S)/C(=C(\[O-])c1ccc(Cl)s1)[n+]1ccccc1	64*	15	-3	19	45	6
Cc1ccc(S(=O)(=O)Nc2ccc(Cl)cc2)cc1NC(=O)c1cc2c(s1)CCCC2	17	20	8	75*	53*	-16
CC(C)(C)c1ccc(-c2csc(NC(=O)CN3C(=O)NC4(CCCCC4)C3=O)n2)cc1	99*	2	35	20	14	45
CCc1ccccc1SCc1noc(C(=O)NCC2CCCO2)c1C(=O)O (stereo unspecified)	-5	6	-13	-1	7	-8
CN(C)c1nnnn1-c1ccccc1Oc1ncc(C(F)(F)F)cc1Cl	-1	.	-10	1	-9	11
Clc1ccc(-c2csc(N3CCc4ccccc4C3)n2)cc1	-2	-6	1	-6	56*	-30
CCc1nnc(N/N=C/c2cc(Br)c(O)cc2O)n1N	.	-4	-4	-2	0	-5
COc1cc(C(=O)NCc2ncccc2C)ccc1OC1CCN(C(C)=O)CC1	.	0	4	-3	-1	0
CCOC(=O)c1sc(NC(=O)C(CC)Sc2nnc3c4ccccc4n(C(C)C)c3n2)nc1C (stereo unspecified)	72*	.	.	.	.	.
O=C(CCCc1nc(-c2ccc(Cl)cc2)no1)NC1CCCC1	.	33	107*	-64	-18	14
O=C(c1cccnc1)C1CCCN(Cc2nc(Cc3ccccc3F)no2)C1 (stereo unspecified)	15	-9	6	6	1	4
OC(COCc1ccc(Cl)cc1)CN1CCN(CC(O)COCc2ccc(Cl)cc2)CC1 (stereo unspecified)	100*	3	.	18	-7	34
CNS(=O)(=O)c1cccc(C(=O)NCC(C)(C)N2CCCCC2)c1	.	-2	-4	-1	2	-10
Cn1c2ccccc2c(=O)c2cc(C#Cc3ccccn3)ccc21	.	82*	-3	-13	31	-146
COc1cccc(N/C(SCc2ccccc2C)=C(/C#N)C(=O)NCc2cccs2)c1	4	13	5	46	6	14
COC(=O)[C@]1(C)N[C@H](CN(C)S(=O)(=O)c2ccc(OC(F)(F)F)cc2)[C@@H]2C(=O)N(Cc3ccccc3)C(=O)[C@@H]21	.	.	.	.	.	24
Cc1ccc(C(=O)NC(=S)Nc2ccc(Oc3ccc(Cl)cc3)cc2)cc1	-6	31	-2	65*	-3	5
CN(C)CC1CCCCC1OC(=O)c1ccc(Cl)cc1 (stereo unspecified)	57*	.	-16	-8	1	9
Cc1nn(Cc2c(Cl)cccc2Cl)c(C)c1NC(=O)c1cnn2c(C(F)F)cc(-c3ccccc3)nc12	67*	-5	-6	19	33	35
CC(c1cccnc1)N(C(=O)Nc1ccccc1)C1CCCCC1 (stereo unspecified)	78*	-4	.	-20	-4	-7
CCN(CC)CCNC(=O)Cc1nn(CC)c(=O)c2ccccc12	-4	-7	-3	3	-1	9
CCOC(=O)CC1COCCN1C(=O)c1ccc2oc(Cc3ccccc3)nc2c1 (stereo unspecified)	.	-14	4	1	-3	-12
COc1cc2oc3cc(C#Cc4ccc(N)cc4)ccc3c(=O)c2cc1OC	.	4	68	-9	58*	33
COc1ccc(/C=C/C(=O)Nc2cc(S(=O)(=O)N3CCOCC3)ccc2N2CCCC2)cc1OC	19	-4	-6	11	-4	33
C=CCN(CC=C)S(=O)(=O)c1ccc(NC(=S)NC(=O)Cc2ccc(OC)cc2)cc1	62*	1	-8	5	4	20
CC(=O)N(CCC(Cc1ccccc1)c1ccc2c(c1)OCO2)Cc1ccc(Cl)cc1 (stereo unspecified)	16	-5	0	64*	64*	26
